# Reference: article PMC5862033 (Molecular psychiatry, 2017)
# What was measured:
# [1] = d5 OT pharmacokinetics in plasma and CSF after IN and IV administration; format: in vivo, rhesus monkeys (Macaca Mulatta); settings: for Drug targeting efficiency percentage (DTE%), single monkey: 80 IU d5 OT IN vs IV, AUC0-60 min, individual monkey
# Procedure, shortened: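 Rhesus monkeys sedated IM: ketamine (10 mg/kg), dexdomitor (0.01 mg/kg), glycopyrrolate 0.01 mg/kg i.m.; 80 IU deuterated test compound given IN or IV (1 mL normal saline, leg vein), IN saline control, counterbalanced weekly sessions. Blood and CSF drawn pre-dose and 10–60 min. Samples acetonitrile-precipitated, SPE-cleaned at pH 3.0, LC-MS/MS. Non-compartmental AUC0–60, Cmax, Tmax; bioavailability and DTE from AUC ratios.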
# [2] = statement in discussion, no reference given; cited from earlier work
# [3] = study did not use labelled OT; cited from earlier work
# [4] = used as correction in blood contamination formula; cited from earlier work
compound,measurement,setting,value
d5-oxytocin [d5 OT],"Drug targeting efficiency percentage (DTE%), single monkey",[1]; first of 4 values listed,33.6%
same,"Drug targeting efficiency percentage (DTE%), single monkey",[1]; second of 4 values listed,50.5%
same,"Drug targeting efficiency percentage (DTE%), single monkey",[1]; third of 4 values listed,154.6%
same,Bioavailability post IN administration for plasma and CSF,"[1]; 100 x (AUC IN/AUC IV), 80 IU d5 OT, plasma and CSF, values only in words","similar, albeit low"
atosiban,Passage of the BBB,[2],does not pass the BBB
"CC[C@H](C)[C@@H]1NC(=O)[C@H](Cc2ccc(O)cc2)NC(=O)[C@@H](N)CSSC[C@@H](C(=O)N2CCC[C@H]2C(=O)N[C@@H](CC(C)C)C(=O)NCC(N)=O)NC(=O)[C@H](CC(N)=O)NC(=O)[C@H](CCC(N)=O)NC1=O [OT, Oxytocin]",Fraction of OT crossing the BBB,[3],~ .002%
same,Fraction of OT that is not protein bound,[4],0.7
